Published values gathered from unrelated publications.
Protocols differ between the studies behind these lines.
FGFR3: Fibroblast growth factor receptor 3 (FGFR3, Homo sapiens, UniProt P22607)
FGFR3 G697C: Fibroblast growth factor receptor 3 (FGFR3, Homo sapiens, UniProt P22607, G697C)
FGFR3 K650E: Fibroblast growth factor receptor 3 (FGFR3, Homo sapiens, UniProt P22607, K650E)

Structure (SMILES)	target	test	conditions	quantity	value
O=C(Nc1cnn(-c2csc(C(=O)NC3COC3)c2)c1)Nc1ccccc1Cl	FGFR3	enzyme activity, inhibitor	5 µM	remaining activity	97.8%
CNCc1ccc(-c2cc(-c3nc(-c4ccc(S(=O)(=O)C(C)C)cc4)cnc3N)on2)cc1	FGFR3	enzyme activity, inhibitor	0.4 µM	inhibition	0%
O=C(Nc1cnn(-c2csc(C(=O)NC3COC3)c2)c1)Nc1c(F)cccc1Cl	FGFR3	enzyme activity, inhibitor	5 µM	remaining activity	92%
CNC(=O)c1cc(Oc2ccc(NC(=O)Nc3ccc(Cl)c(C(F)(F)F)c3)cc2)ccn1	FGFR3	enzyme activity, inhibitor	0.3 µM	inhibition	32%
C[C@@]1(Cc2ccc(C#N)cc2)C(=O)N(c2cc(Cl)cc(Cl)c2)c2ncc(C(=O)NC3(c4nc(C5CCC5)no4)CC3)n21	FGFR3 G697C	cell-free assay, competition with immobilised ligand	1 µM	remaining binding	100%
F[C@@H]1CCN(c2nccc(-c3cnn4ncccc34)n2)C1	FGFR3	binding	1 µM	remaining binding	100%
Cc1cnc(NC2CCOCC2)nc1-n1cnc(C(=O)NC(CN)c2cc(F)cc(Cl)c2)c1 (stereo not drawn)	FGFR3	enzyme activity, inhibitor, radiometric	1 µM	remaining activity	100%
CO[C@@H](C)c1c(Nc2ccc([C@H](N(C)C(=O)C3CCS(=O)(=O)CC3)C(F)(F)F)cc2)cnc2cc(Cl)nn12	FGFR3 G697C	cell-free assay, competition with immobilised ligand	1 µM	remaining binding	86%
N[C@H]1CCN(c2nccc(-c3cnn4ncccc34)n2)C1	FGFR3 G697C	binding	1 µM	remaining binding	100%
CNC(=O)Nc1ccc2c(c1)[C@@]1(CC2)OC(=O)N(CC(=O)N(Cc2ccc(F)cc2)[C@@H](C)C(F)(F)F)C1=O	FGFR3	cell-free assay, competition with immobilised ligand	1 µM	remaining binding	92%
CCN(CC)c1ccc(C2=NNC(=O)CC2C)cc1[N+](=O)[O-] (stereo not drawn)	FGFR3	enzyme activity, inhibitor	10 µM	remaining activity	93%
CN(C)c1ncc(F)c(-c2cnn3ncccc23)n1	FGFR3 G697C	binding	1 µM	remaining binding	100%
CCC(=O)N[C@H]1CC[C@@H](C(=O)N(C)c2ccc(-c3nc4ccccc4o3)cc2)C1	FGFR3	cell-free assay, competition with immobilised ligand	1 µM	remaining binding	98%
C=CC(=O)Nc1cc(Nc2nccc(Nc3cc(Cl)c(F)cc3C(C)(C)O)n2)c(OC)cc1N1CC[C@@H](N(C)C)C1	FGFR3	enzyme activity, inhibitor	1 µM	inhibition	4%
Cc1ccc(C(=O)Nc2ccc(CN3CCN(C)CC3)c(C(F)(F)F)c2)cc1C#Cc1cnc2cccnn12	FGFR3 G697C	cell-free assay	23.5 nM	remaining signal	63%
CCCOc1ccc(OC)c(F)c1C(=O)c1ccc(C(=O)N[C@@H]2CNC[C@H]2NC(=O)c2ccc3[nH]ncc3c2)cc1	FGFR3	enzyme activity, inhibitor	10 µM	remaining activity	47%
COc1ccc(COc2ccc(Cc3cnc(N)nc3N)cc2OC)cc1	FGFR3	cell-free assay	0.5 µM	remaining signal	105%
C[C@H](c1cccc(C#N)c1)n1cc(Cl)cc(C(N)=O)c1=N	FGFR3	cell-free assay, competition with immobilised ligand	1 µM	remaining binding	88%

Structure (SMILES)	target	test	conditions	quantity	value
COc1cc2ncnc(Nc3ccc(Oc4ccccc4)cc3C)c2cc1OC	FGFR3 K650E	enzyme activity, inhibitor	1 µM	inhibition	0%
Cc1cnn2ncc(-c3ccnc(N(C)C)n3)c2c1	FGFR3 G697C	binding	1 µM	remaining binding	82%
Cc1cc(C)c(-n2ccn3nc(-c4cccnc4)cc23)cc1NC(=O)c1cc(C#N)cc(S(F)(F)(F)(F)F)c1	FGFR3	cell-free assay, competition with immobilised ligand	0.1 µM	remaining binding	95.6%
CSc1nc(C)c(-c2ccnc(Nc3ccc(N4CCOCC4)cc3)c2)[nH]1	FGFR3	cell-free assay, inhibitor	10 µM	inhibition	70.4%
CS(=O)(=O)Nc1cccc(-c2csc(NC(=O)CSc3nc4nccnc4c(=O)n3CCc3ccccc3)n2)c1	FGFR3	enzyme activity, inhibitor	10 µM	inhibition	-15%
Cc1nc(Cc2cccc(C(F)(F)F)c2)sc1-c1ccc(C(N)=O)nc1	FGFR3	cell-free assay, competition with immobilised ligand	1 µM	remaining binding	100%
Nc1nc(Nc2ccc(S(N)(=O)=O)cc2)nn1C(=O)c1c(F)cccc1F	FGFR3	cell-free assay	0.5 µM	remaining signal	46.4%
Cc1ccc(C(=O)NCc2ccsc2)cc1C#Cc1cn(C(C)C)c2ncnc(N)c12	FGFR3	enzyme activity, inhibitor	1 µM	activity vs control	33%
COc1cc2ncnc(Nc3ccc(Oc4ccccc4)c(C)c3C)c2cc1OC	FGFR3 K650E	enzyme activity, inhibitor	1 µM	inhibition	3%
Nc1ncnc2occ(-c3ccc(NC(=O)Nc4cc(C(F)(F)F)ccc4F)cc3)c12	FGFR3 G697C	cell-free assay	20 µM	remaining signal	1.1%
C[C@@H]1CCN(c2nccc(-c3cnn4ncccc34)n2)C1	FGFR3 G697C	binding	1 µM	remaining binding	100%
Cc1cc(NC(=O)c2cccc3cc(-c4cccc5[nH]nc(N)c45)ccc23)ccc1F	FGFR3	enzyme activity, inhibitor	0.1 µM	activity vs control	98%
Cc1ccc(NC(=O)c2ccc(CN3CCN(C)CC3)cc2)cc1Nc1nc(-c2cccnc2)cs1	FGFR3	cell-free assay	0.5 µM	remaining signal	94.3%
CC/C(=N\NC(=O)NCc1cccc(O)c1)c1ccc(O)c(C)c1O	FGFR3	enzyme activity, inhibitor	0.1 µM	inhibition	2.2%
COc1cc2ncnc(Nc3ccc(F)c(Cl)c3)c2cc1OCCCN1CCOCC1	FGFR3	cell-free assay	0.5 µM	remaining signal	79.3%
COc1cc(-c2cn(C3CCc4c(F)cccc4N(CC(F)(F)F)C3=O)nn2)ccc1-n1cnc(C)c1 (stereo not drawn)	FGFR3	cell-free assay, competition with immobilised ligand	1 µM	remaining binding	100%
Cc1ccc(Nc2nccc(N(C)c3ccc4c(C)n(C)nc4c3)n2)cc1S(N)(=O)=O	FGFR3	enzyme activity, inhibitor	10 µM	inhibition	99%
CC(C)(C)c1nc2c(s1)c1nc(N)ncc1c1ccc(NS(=O)(=O)c3c(F)cccc3F)c(F)c12	FGFR3	enzyme activity, inhibitor, radiometric	1 µM	remaining activity	91%
